Laboratory results as given in ChEMBL document CHEMBL4261487, “Small structural changes of the imidazopyridine diacylglycerol acyltransferase 2 (DGAT2) inhibitors produce an improved safety profile” (Medchemcomm, 2017).
≈ marks a conversion by molar mass, not a printed value.

Assays:
UGT = assay: (§1) Drug metabolism in human liver microsomes assessed as UGT-mediated glucuronidation by measuring clearance rate; assay type: ADME; conditions: liver microsomes, read-out: CLH
CYP3A4 = CYP3A4 (Homo sapiens, UniProt P08684); assay: (§2) Drug metabolism in human liver microsomes assessed as CYP3A4-mediated oxidative metabolism by measuring clearance rate; assay type: ADME; conditions: liver microsomes, read-out: CLH
[1] = Apparent intrinsic clearance in rat hepatocytes assessed per million cells; assay type: ADME, cell-based, Hepatocyte
Canis familiaris [2] = assay: Unbound Cmax in beagle dog at 30 mg/kg, po qd administered for 1 month; assay type: ADME, organism-based, Canis lupus familiaris; conditions: in vivo
Outline: (§3)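 One-month dog toxicity study with once-daily oral dosing. Toxicity groups were 2/sex/dose, and unbound peak exposure was taken from toxicokinetic sampling.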

[3] = Fraction unbound in rat plasma; assay type: ADME, cell-free
[4] = as §1; assay type: ADME; conditions: microsomes
[5] = Drug metabolism in human liver microsomes assessed as fraction of UGT-mediated glucuronidation preincubated for 5 mins followed by addition of NADPH regenerating system and measured after 2.5 to 60 mins; assay type: ADME
Outline: (§4)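 Fractions of metabolism attributed to CYP oxidation and UGT glucuronidation were derived from human liver microsomal incubations. For the glucuronidation arm, microsomes were supplemented with the UGT cofactor UDP-glucuronic acid.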

Canis familiaris [6] = assay: Toxicity in beagle dog at 3 to 30 mg/kg, po qd administered for 1 month; assay type: organism-based, Canis lupus familiaris; conditions: in vivo
[7] = Half life in beagle dog at 1 mg/kg, iv; assay type: ADME, organism-based, Canis lupus familiaris; conditions: in vivo
[8] = Half life in beagle dog at 5 mg/kg, po; assay type: ADME, organism-based, Canis lupus familiaris; conditions: in vivo
[9] = Plasma clearance in beagle dog at 1 mg/kg, iv; assay type: ADME, organism-based, Canis lupus familiaris
[10] = Ratio of Cmax in beagle dog at 30 mg/kg, po qd administered for 1 month to IC50 for in vitro inhibition of dog DGAT2; assay type: organism-based, Canis lupus familiaris; conditions: in vivo
Outline: (§5)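 One-month toxicity study in Beagle dogs with N = 2/sex/dose. Plasma exposure at each dose level was referenced to the dog DGAT2 enzymatic IC50, reported as the geometric mean of at least three replicates.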

[11] = Apparent intrinsic clearance in dog hepatocytes assessed per million cells; assay type: ADME, cell-based, Canis lupus familiaris, Hepatocyte
[12] = target: T1, Diacylglycerol O-acyltransferase 2 (Canis lupus familiaris, UniProt A0A8I3NDW2); assay: Inhibition of dog DGAT2
T1 sequence (A0A8I3NDW2 whole entry): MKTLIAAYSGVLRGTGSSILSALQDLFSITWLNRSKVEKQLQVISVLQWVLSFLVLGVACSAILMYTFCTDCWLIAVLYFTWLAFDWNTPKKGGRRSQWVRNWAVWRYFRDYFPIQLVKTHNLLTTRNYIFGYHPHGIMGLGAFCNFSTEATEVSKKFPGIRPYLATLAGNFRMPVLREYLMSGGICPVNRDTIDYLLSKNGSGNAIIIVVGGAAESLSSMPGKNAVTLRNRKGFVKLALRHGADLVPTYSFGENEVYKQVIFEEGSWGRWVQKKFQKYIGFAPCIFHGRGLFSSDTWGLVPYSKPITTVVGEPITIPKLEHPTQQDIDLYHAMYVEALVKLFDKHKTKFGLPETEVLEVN

Canis familiaris [13] = assay: In vivo inhibition of DGAT2 in beagle dog assessed as coverage of in vitro IC50 for dog DGAT2 at 3 mg/kg, po qd administered for 1 month; assay type: functional, Canis lupus familiaris; parameters: scale not given: the % may be the effect or the level left
Outline: (§6)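 Beagle dogs, once-daily oral dosing for 14 days or 1 month; systemic exposure with sexes combined; coverage is the average % above dog DGAT2 IC50 at steady state over the 24 h dosing interval.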

Canis familiaris [14] = assay: In vivo inhibition of DGAT2 in beagle dog assessed as coverage of in vitro IC50 for dog DGAT2 at 10 mg/kg, po qd administered for 1 month; assay type: functional, Canis lupus familiaris; parameters: scale not given: the % may be the effect or the level left; outline: as §6
[15] = Oral bioavailability in beagle dog at 5 mg/kg; assay type: ADME, organism-based, Canis lupus familiaris; conditions: in vivo
Cytochrome P450 3A4 [16] = target: T2, Cytochrome P450 3A4 (Homo sapiens, UniProt P08684); assay: Drug metabolism in human liver microsomes assessed as fraction of CYP3A4-mediated oxidative metabolism preincubated for 5 mins followed by addition of NADPH regenerating system and measured after 2.5 to 60 mins; assay type: ADME; outline: as §4
Canis familiaris [17] = assay: Unbound Cmax in beagle dog at 3 mg/kg, po qd administered for 1 month; assay type: ADME, organism-based, Canis lupus familiaris; conditions: in vivo; outline: as §3
Canis familiaris [18] = assay: Unbound Cmax in beagle dog at 10 mg/kg, po qd administered for 1 month; assay type: ADME, organism-based, Canis lupus familiaris; conditions: in vivo
Outline: (§7)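 Beagle dogs were dosed orally once daily in a 14-day exploratory study or 1-month toxicity studies. Steady-state systemic exposure over the 24 h dosing interval is reported as the mean of male and female values combined.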

[19] = Ratio of Cmax in beagle dog at 3 mg/kg, po qd administered for 1 month to IC50 for in vitro inhibition of dog DGAT2; assay type: organism-based, Canis lupus familiaris; conditions: in vivo; outline: as §5
Canis familiaris [20] = assay: Unbound AUC in beagle dog at 30 mg/kg, po qd administered for 1 month; assay type: ADME, organism-based, Canis lupus familiaris; conditions: in vivo; outline: as §7
[21] = target: T3, Diacylglycerol O-acyltransferase 1 (Homo sapiens, UniProt O75907); assay: Inhibition of DGAT1 (unknown origin)
T3 sequence (O75907 whole entry): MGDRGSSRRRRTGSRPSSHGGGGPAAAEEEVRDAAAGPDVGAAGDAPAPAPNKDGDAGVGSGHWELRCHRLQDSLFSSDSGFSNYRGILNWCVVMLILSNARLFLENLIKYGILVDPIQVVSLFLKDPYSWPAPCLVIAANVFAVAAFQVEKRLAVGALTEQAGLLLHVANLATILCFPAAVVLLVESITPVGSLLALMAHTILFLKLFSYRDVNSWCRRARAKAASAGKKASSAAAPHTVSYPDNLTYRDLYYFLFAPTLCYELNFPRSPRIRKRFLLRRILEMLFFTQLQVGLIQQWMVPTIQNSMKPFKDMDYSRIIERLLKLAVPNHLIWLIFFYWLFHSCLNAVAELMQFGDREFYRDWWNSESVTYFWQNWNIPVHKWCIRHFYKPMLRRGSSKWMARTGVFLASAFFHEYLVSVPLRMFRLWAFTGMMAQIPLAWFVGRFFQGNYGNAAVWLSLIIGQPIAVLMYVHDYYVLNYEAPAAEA

Canis familiaris [22] = assay: In vivo inhibition of DGAT2 in beagle dog assessed as coverage of in vitro IC50 for dog DGAT2 at 30 mg/kg, po qd administered for 1 month; assay type: functional, Canis lupus familiaris; parameters: scale not given: the % may be the effect or the level left; outline: as §6
[23] = target: T4, Diacylglycerol O-acyltransferase 2 (Rattus norvegicus, UniProt Q5FVP8); assay: Inhibition of rat DGAT2
T4 sequence (Q5FVP8 whole entry): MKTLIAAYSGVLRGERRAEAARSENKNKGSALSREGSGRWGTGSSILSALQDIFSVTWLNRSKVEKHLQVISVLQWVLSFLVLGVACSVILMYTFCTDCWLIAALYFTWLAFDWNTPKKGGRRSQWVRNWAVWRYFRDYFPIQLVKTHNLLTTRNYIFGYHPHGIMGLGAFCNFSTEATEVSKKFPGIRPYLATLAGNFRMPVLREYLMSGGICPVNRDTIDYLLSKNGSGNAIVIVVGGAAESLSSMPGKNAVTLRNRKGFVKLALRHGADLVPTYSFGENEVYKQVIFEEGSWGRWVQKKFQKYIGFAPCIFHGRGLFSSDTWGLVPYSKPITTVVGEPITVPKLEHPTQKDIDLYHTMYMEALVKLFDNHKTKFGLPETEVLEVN

Canis familiaris [24] = assay: Unbound AUC in beagle dog at 3 mg/kg, po qd administered for 1 month; assay type: ADME, organism-based, Canis lupus familiaris; conditions: in vivo; outline: as §7
[25] = Apparent permeability of the compound at pH 7.4; assay type: ADME; conditions: not told
[26] = target: T5, Diacylglycerol O-acyltransferase 2 (Homo sapiens, UniProt Q96PD7); assay: Inhibition of human DGAT2
T5 sequence (Q96PD7 whole entry): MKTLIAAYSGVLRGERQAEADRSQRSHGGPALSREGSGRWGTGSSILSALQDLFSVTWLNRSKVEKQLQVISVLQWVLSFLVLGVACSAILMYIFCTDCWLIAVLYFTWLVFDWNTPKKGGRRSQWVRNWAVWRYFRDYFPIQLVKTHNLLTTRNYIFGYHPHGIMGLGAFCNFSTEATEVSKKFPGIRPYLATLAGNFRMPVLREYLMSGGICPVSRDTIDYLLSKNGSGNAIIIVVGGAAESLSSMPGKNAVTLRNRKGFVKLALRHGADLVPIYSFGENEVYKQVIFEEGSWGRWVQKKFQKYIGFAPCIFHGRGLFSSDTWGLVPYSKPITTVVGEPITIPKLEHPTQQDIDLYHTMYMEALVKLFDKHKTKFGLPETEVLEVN
Outline: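 IC50 against human DGAT2 in an enzymatic assay, reported as the geometric mean of at least three replicates with SEM.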

[27] = Ratio of Cmax in beagle dog at 10 mg/kg, po qd administered for 1 month to IC50 for in vitro inhibition of dog DGAT2; assay type: organism-based, Canis lupus familiaris; conditions: in vivo; outline: as §5
[28] = Thermodynamic solubility of the compound at pH 6.5; assay type: physicochemical; conditions: buffer, read-out: Therm_solubility
[29] = Apparent intrinsic clearance in human hepatocytes assessed per million cells; assay type: ADME, cell-based, Hepatocyte
Canis familiaris [30] = assay: Unbound AUC in beagle dog at 10 mg/kg, po qd administered for 1 month; assay type: ADME, organism-based, Canis lupus familiaris; conditions: in vivo; outline: as §7
[31] = Fraction unbound in dog plasma; assay type: ADME, cell-free, Canis lupus familiaris
[32] = Volume of distribution at steady state in beagle dog at 1 mg/kg, iv; assay type: ADME, organism-based, Canis lupus familiaris; conditions: in vivo, read-out: Vdss
Outline: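 Male Beagle dogs, single iv dose, crystalline form of compound; value is the mean of two experiments.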

Cytochrome P450 3A4 [33] = target: T2, Cytochrome P450 3A4; assay: as §2; assay type: ADME; conditions: microsomes
Rattus norvegicus = assay: In vivo DGAT2 inhibition in po dosed sucrose-fed rat assessed as decrease in plasma triglyceride levels after 2 hrs; assay type: functional, organism-based
Outline: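 Rats fed a high-sucrose diet, single oral dose of test article or vehicle; plasma TG measured in tail-vein blood 2 h post dose; n = 7–8 per group; results as percent change from vehicle group, one-way ANOVA with Dunnett's test.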

Sequence of CYP3A4 (P08684 whole entry): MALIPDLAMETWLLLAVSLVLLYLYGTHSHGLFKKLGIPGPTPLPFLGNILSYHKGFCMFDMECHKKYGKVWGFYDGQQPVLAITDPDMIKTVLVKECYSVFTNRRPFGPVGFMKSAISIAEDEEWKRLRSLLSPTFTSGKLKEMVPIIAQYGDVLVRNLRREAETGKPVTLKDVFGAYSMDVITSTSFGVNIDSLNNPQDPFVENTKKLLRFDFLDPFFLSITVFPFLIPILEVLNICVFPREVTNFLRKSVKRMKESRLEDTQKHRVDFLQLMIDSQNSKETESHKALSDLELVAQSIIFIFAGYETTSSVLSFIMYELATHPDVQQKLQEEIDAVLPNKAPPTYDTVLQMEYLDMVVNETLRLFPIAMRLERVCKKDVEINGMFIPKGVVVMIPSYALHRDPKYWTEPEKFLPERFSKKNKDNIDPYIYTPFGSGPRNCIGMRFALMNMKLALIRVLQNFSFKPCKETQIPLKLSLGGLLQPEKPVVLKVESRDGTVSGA
T2 sequence (P08684 whole entry): as above

C[C@H](c1nc2ccc(N3CCC[C@@H](C(=O)N4CCCC4)C3)nc2[nH]1)n1cc(Cl)cn1
microsomal CLint (UGT): 7.6 µL/min/mg
microsomal CLint (CYP3A4): 26 µL/min/mg

CC(C)(c1nc2ccc(N3CCC[C@@H](C(=O)N4CCCC4)C3)nc2[nH]1)n1cc(Cl)cn1
microsomal CLint (CYP3A4): 35.4 µL/min/mg

CC(c1nc2cnc(N3CCC[C@@H](C(=O)N4CCCC4)C3)nc2[nH]1)n1cc(Cl)cn1 (single isomer, unassigned; diastereomer 1) [listing 1 of 2 here]
CLH(app) [1]: 12 µL/min
fCmax (Canis familiaris [2]): 1760 nM
fraction unbound [3]: 0.18
CLH [4]: 20.3 µL/min/mg
Ratio [5]: 0.52
Activity (Canis familiaris [6]): Non-Toxic
half-life [7]: 66 min
half-life [8]: 228 min
clearance [9]: 7.3 mL/min/kg
Ratio [10]: 33
CLH(app) [11]: < 8 µL/min
IC50 [12]: 53 nM
Activity (Canis familiaris [13]): 21%
Activity (Canis familiaris [14]): 50%
bioavailability [15]: 32%
Ratio (Cytochrome P450 3A4 [16]): 0.48
fCmax (Canis familiaris [17]): 140 nM
fCmax (Canis familiaris [18]): 487 nM
Ratio [19]: 3
fAUC (Canis familiaris [20]): 1560 ng·h/mL
IC50 [21]: > 50 µM
Activity (Canis familiaris [22]): 74%
IC50 [23]: 241 nM
fAUC (Canis familiaris [24]): 149 ng·h/mL
Papp [25]: 16.2 ×10⁻⁶ cm/s
IC50 [26]: 26 nM
Ratio [27]: 9
solubility thermodynamic [28]: 53 µg/mL (≈ 124 µM)
CLH(app) [29]: 13.1 µL/min
fAUC (Canis familiaris [30]): 540 ng·h/mL
fraction unbound [31]: 0.25
Vd [32]: 0.58 L/kg
CLH (Cytochrome P450 3A4 [33]): 23.5 µL/min/mg

CC(c1nc2cnc(N3CCC[C@@H](C(=O)N4CCCC4)C3)nc2[nH]1)n1cc(Cl)cn1 (single isomer, unassigned; diastereomer 1) [listing 2 of 2 here]
inhibition (Rattus norvegicus): Dose-dependent effect

CC(c1nc2cnc(N3CCC[C@@H](C(=O)N4CCCC4)C3)nc2[nH]1)n1cc(Cl)cn1 (single isomer, unassigned; diastereomer 2)
microsomal CLint (UGT): 15.2 µL/min/mg
IC50 [26]: 37 nM
microsomal CLint (CYP3A4): 21.5 µL/min/mg
